Reference: ChEMBL document CHEMBL1133607, “Nonpeptide analogues of dynorphin A(1-8): design, synthesis, and pharmacological evaluation of kappa-selective agonists” (J Med Chem, 2000)

test system: Mus musculus; test: Effective dose after 10 mg/kg of nor-BNI administered subcutaneously 10 min before agonist administered in mouse rotarod test; type: functional; conditions: sc, route subcutaneous
Outline: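 Male albino Swiss mice received nor-BNI 10 mg/kg sc 10 min before agonist (sc, saline/0.5% CMC). 30 min after agonist, mice were placed on an accelerating rotarod with three trials; failure in any trial counted as impaired. ED50 is […].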

Compound | ED50 [mg/kg]
CCCCC(=N)NCCCCCNC(=O)C(CC(C)C)NC(=O)CNC(=O)[C@]1(c2ccccc2)CC1CN1CC[C@@]2(C)c3cc(O)ccc3CC1C2C (some centres not stated) | 9.2
CCCCC(=N)NCCCCCCNC(=O)C(CC(C)C)NC(=O)CNC(=O)[C@]1(c2ccccc2)CC1CN1CC[C@@]2(C)c3cc(O)ccc3CC1C2C (some centres not stated) | 11.9

target: Opioid receptors; mu & kappa (UniProt P41145+P35372); test: Ratio of affinity towards mu and kappa opioid receptors; type: protein assay; conditions: not given
Sequence (P35372 whole entry, looked up): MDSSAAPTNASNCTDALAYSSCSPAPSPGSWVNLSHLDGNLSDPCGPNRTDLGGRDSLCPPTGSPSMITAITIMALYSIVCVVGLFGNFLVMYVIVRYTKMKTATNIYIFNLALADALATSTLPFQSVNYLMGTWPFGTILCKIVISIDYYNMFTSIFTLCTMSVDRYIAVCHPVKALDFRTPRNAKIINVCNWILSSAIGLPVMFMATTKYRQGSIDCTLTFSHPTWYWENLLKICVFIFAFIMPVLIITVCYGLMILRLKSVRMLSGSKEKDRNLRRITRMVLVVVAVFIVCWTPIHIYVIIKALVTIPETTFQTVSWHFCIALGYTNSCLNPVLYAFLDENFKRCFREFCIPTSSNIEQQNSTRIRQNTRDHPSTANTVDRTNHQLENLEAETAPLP
Sequence (P41145 whole entry, looked up): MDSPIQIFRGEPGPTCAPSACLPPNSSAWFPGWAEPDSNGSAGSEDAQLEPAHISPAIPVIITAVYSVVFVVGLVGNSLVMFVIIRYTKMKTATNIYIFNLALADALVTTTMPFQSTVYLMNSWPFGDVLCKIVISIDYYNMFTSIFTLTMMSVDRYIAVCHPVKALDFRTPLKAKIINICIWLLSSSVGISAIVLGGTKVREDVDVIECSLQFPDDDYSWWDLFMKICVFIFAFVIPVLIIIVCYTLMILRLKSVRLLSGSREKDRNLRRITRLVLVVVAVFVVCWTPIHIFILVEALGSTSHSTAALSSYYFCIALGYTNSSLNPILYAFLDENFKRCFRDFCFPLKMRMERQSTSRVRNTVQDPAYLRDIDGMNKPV

Compound | Selectivity ratio
CC(C)CC(NC(=O)[C@]1(c2ccccc2)CC1CN1CC[C@@]2(C)c3cc(O)ccc3CC1C2C)C(=O)NCCCCCCN=C(N)N (some centres not stated) | 18.9
CC(C)CC(NC(=O)[C@]1(c2ccccc2)CC1CN1CC[C@@]2(C)c3cc(O)ccc3CC1C2C)C(=O)NCCCCCCN (some centres not stated) | 12.7
CC(C)CC(NC(=O)CNC(=O)[C@]1(c2ccccc2)CC1CN1CC[C@@]2(C)c3cc(O)ccc3CC1C2C)C(=O)NCCCCCN (some centres not stated) | 44.4
CCCC(=N)NCCCCNC(=O)C(CC(C)C)NC(=O)CNC(=O)[C@]1(c2ccccc2)CC1CN1CC[C@@]2(C)c3cc(O)ccc3CC1C2C (some centres not stated) | 100

target: Opioid receptors; delta & kappa (Homo sapiens) (UniProt P41145+P41143); test: (§1) Ratio of affinity towards delta to kappa opioid receptor; type: protein assay; conditions: not given
Sequence (P41143 whole entry, looked up): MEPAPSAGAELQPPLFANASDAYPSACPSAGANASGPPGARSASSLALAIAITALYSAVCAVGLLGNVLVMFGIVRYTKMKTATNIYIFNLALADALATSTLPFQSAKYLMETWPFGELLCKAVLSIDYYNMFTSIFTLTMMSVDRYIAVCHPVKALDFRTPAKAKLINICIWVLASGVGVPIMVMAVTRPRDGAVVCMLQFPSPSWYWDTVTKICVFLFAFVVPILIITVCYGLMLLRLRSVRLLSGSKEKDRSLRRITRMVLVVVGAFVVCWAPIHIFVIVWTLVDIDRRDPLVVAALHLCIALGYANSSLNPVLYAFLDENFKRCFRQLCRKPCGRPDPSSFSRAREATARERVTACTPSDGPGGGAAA
Sequence (P41145 whole entry, looked up): as the sequence (P41145 whole entry, looked up) above

Compound | Ratio
CC(C)CC(NC(=O)[C@]1(c2ccccc2)CC1CN1CC[C@@]2(C)c3cc(O)ccc3CC1C2C)C(=O)NCCCCCCN (some centres not stated) | 14.1

test system: Mus musculus; test: Antinociceptive activity by measuring effective dose after 10 mg/kg of nor-BNI administered subcutaneously 10 min before agonist administered in mouse; type: functional; conditions: sc, route subcutaneous
Outline: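 Male albino Swiss mice (20-25 g) given compound sc in saline with 0.5% CMC (0.1-10 mg/kg) 30 min before testing. nor-BNI 10 mg/kg sc given 10 min before agonist. Acetylcholine-induced abdominal constrictions were counted for 5 min after ip acetylcholine. ED50 is the dose that halves constrictions relative to vehicle.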

Compound | ED50 [mg/kg]
CCCCC(=N)NCCCCCNC(=O)C(CC(C)C)NC(=O)CNC(=O)[C@]1(c2ccccc2)CC1CN1CC[C@@]2(C)c3cc(O)ccc3CC1C2C (some centres not stated) | 0.88
CCCCC(=N)NCCCCCCNC(=O)C(CC(C)C)NC(=O)CNC(=O)[C@]1(c2ccccc2)CC1CN1CC[C@@]2(C)c3cc(O)ccc3CC1C2C (some centres not stated) | 1.1

target: Kappa-type opioid receptor (Cavia porcellus, UniProt P41144); test: Displacement of [3H]-U-69,593 from Opioid receptor kappa 1 in guinea pig cerebellar.; conditions: not given
Sequence (P41144 whole entry): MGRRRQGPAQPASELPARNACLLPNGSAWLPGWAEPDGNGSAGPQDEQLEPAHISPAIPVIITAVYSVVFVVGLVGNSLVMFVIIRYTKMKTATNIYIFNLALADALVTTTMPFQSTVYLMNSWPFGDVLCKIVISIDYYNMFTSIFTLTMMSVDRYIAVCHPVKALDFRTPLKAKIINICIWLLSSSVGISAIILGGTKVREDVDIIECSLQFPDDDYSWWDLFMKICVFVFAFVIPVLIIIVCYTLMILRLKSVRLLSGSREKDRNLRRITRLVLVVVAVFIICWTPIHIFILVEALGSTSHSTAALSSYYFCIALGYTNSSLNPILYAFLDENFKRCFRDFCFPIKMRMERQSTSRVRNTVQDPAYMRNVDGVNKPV

Compound | Ki [nM]
CCCCC(=N)NCCCCCNC(=O)C(CC(C)C)NC(=O)CNC(=O)[C@]1(c2ccccc2)CC1CN1CC[C@@]2(C)c3cc(O)ccc3CC1C2C (some centres not stated) | 6.7
CCCCC(=N)NCCCCCCNC(=O)C(CC(C)C)NC(=O)CNC(=O)[C@]1(c2ccccc2)CC1CN1CC[C@@]2(C)c3cc(O)ccc3CC1C2C (some centres not stated) | 5.3
CC(C)CC(NC(=O)[C@]1(c2ccccc2)CC1CN1CC[C@@]2(C)c3cc(O)ccc3CC1C2C)C(=O)NCCCCCCN=C(N)N (some centres not stated) | 139
CC(C)CC(NC(=O)[C@]1(c2ccccc2)CC1CN1CC[C@@]2(C)c3cc(O)ccc3CC1C2C)C(=O)NCCCCCCN (some centres not stated) | 242
CC(C)CC(NC(=O)CNC(=O)[C@]1(c2ccccc2)CC1CN1CC[C@@]2(C)c3cc(O)ccc3CC1C2C)C(=O)NCCCCCN (some centres not stated) | 246
CCCC(=N)NCCCCNC(=O)C(CC(C)C)NC(=O)CNC(=O)[C@]1(c2ccccc2)CC1CN1CC[C@@]2(C)c3cc(O)ccc3CC1C2C (some centres not stated) | 67.8

target: T1, Mu-type opioid receptor (Rattus norvegicus, UniProt P33535); test: Tested for binding affinity by [3H]diprenorphine displacement for Opioid receptor mu 1 was carried on crude membrane fractions obtained from the whole rat brain minus cerebellum..; type: tissue-based; conditions: not given
Outline: (§2)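 Rat whole-brain (minus cerebellum) crude membranes, 1 mg protein/tube, in 50 mM Tris-HCl pH 7.4 with aprotinin, leupeptin and bacitracin. […] U50,488 and DADLE (300 nM each) saturate κ and δ sites; 1 µM DAMGO defines nonspecific binding. Compounds tested at 10^-11 to 10^-5 M. Ki values are the mean of three experiments in duplicate.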

T1 sequence (P33535 whole entry): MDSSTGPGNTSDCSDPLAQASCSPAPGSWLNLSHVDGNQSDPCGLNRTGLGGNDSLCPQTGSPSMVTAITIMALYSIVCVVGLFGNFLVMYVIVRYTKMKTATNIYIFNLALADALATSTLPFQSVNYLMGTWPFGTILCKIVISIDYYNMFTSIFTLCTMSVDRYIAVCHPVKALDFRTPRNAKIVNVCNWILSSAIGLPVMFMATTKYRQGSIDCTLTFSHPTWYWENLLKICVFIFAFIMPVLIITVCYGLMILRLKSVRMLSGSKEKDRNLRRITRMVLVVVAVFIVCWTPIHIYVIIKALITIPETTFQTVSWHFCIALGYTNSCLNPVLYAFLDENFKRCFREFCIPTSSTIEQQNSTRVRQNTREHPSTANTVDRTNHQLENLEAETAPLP

Compound | Ki [nM]
COC(=O)[C@]1(c2ccccc2)C[C@@H]1CN1CC[C@@]2(C)c3cc(O)ccc3CC1[C@@H]2C | > 25000

target: T2, Delta-type opioid receptor (Rattus norvegicus, UniProt P33533); test: Displacement of [3H]diprenorphine opioid receptor delta 1 on crude membrane fractions obtained from the whole rat brain (minus cerebellum); type: tissue-based; conditions: not given
Outline: as §2, with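 “DAMGO” for “DADLE”, “µ” for “δ”, “DPDPE” for “DAMGO”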

T2 sequence (P33533 whole entry): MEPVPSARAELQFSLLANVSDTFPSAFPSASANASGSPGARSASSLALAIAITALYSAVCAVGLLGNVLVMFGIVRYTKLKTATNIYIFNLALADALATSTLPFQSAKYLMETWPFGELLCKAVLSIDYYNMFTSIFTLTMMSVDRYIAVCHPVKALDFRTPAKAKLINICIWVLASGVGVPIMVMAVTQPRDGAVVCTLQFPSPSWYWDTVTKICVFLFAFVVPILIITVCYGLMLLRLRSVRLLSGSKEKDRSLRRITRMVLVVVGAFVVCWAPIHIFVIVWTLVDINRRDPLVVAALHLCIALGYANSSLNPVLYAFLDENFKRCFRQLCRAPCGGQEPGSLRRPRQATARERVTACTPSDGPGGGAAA

Compound | Ki [nM]
CCCCC(=N)NCCCCCNC(=O)C(CC(C)C)NC(=O)CNC(=O)[C@]1(c2ccccc2)CC1CN1CC[C@@]2(C)c3cc(O)ccc3CC1C2C (some centres not stated) | 2750
CCCCC(=N)NCCCCCCNC(=O)C(CC(C)C)NC(=O)CNC(=O)[C@]1(c2ccccc2)CC1CN1CC[C@@]2(C)c3cc(O)ccc3CC1C2C (some centres not stated) | 2230
CC(C)CC(NC(=O)[C@]1(c2ccccc2)CC1CN1CC[C@@]2(C)c3cc(O)ccc3CC1C2C)C(=O)NCCCCCCN=C(N)N (some centres not stated) | 2830
CC(C)CC(NC(=O)[C@]1(c2ccccc2)CC1CN1CC[C@@]2(C)c3cc(O)ccc3CC1C2C)C(=O)NCCCCCCN (some centres not stated) | 3420
CC(C)CC(NC(=O)CNC(=O)[C@]1(c2ccccc2)CC1CN1CC[C@@]2(C)c3cc(O)ccc3CC1C2C)C(=O)NCCCCCN (some centres not stated) | 9580
CCCC(=N)NCCCCNC(=O)C(CC(C)C)NC(=O)CNC(=O)[C@]1(c2ccccc2)CC1CN1CC[C@@]2(C)c3cc(O)ccc3CC1C2C (some centres not stated) | 7280

target: T1, Mu-type opioid receptor; test: Displacement of [3H]diprenorphine from opioid receptor mu 1 on crude membrane fractions obtained from whole rat brain (minus cerebellum); type: tissue-based; conditions: not given; outline: as §2

Compound | Ki [nM]
CCCCC(=N)NCCCCCNC(=O)C(CC(C)C)NC(=O)CNC(=O)[C@]1(c2ccccc2)CC1CN1CC[C@@]2(C)c3cc(O)ccc3CC1C2C (some centres not stated) | 2530
CCCCC(=N)NCCCCCCNC(=O)C(CC(C)C)NC(=O)CNC(=O)[C@]1(c2ccccc2)CC1CN1CC[C@@]2(C)c3cc(O)ccc3CC1C2C (some centres not stated) | 2150
CC(C)CC(NC(=O)[C@]1(c2ccccc2)CC1CN1CC[C@@]2(C)c3cc(O)ccc3CC1C2C)C(=O)NCCCCCCN=C(N)N (some centres not stated) | 2630
CC(C)CC(NC(=O)[C@]1(c2ccccc2)CC1CN1CC[C@@]2(C)c3cc(O)ccc3CC1C2C)C(=O)NCCCCCCN (some centres not stated) | 3080
CC(C)CC(NC(=O)CNC(=O)[C@]1(c2ccccc2)CC1CN1CC[C@@]2(C)c3cc(O)ccc3CC1C2C)C(=O)NCCCCCN (some centres not stated) | 10900
CCCC(=N)NCCCCNC(=O)C(CC(C)C)NC(=O)CNC(=O)[C@]1(c2ccccc2)CC1CN1CC[C@@]2(C)c3cc(O)ccc3CC1C2C (some centres not stated) | 6780

organism: Cavia porcellus; test: as §1; conditions: not given

Compound | Selectivity ratio
CC(C)CC(NC(=O)[C@]1(c2ccccc2)CC1CN1CC[C@@]2(C)c3cc(O)ccc3CC1C2C)C(=O)NCCCCCCN=C(N)N (some centres not stated) | 20.3
CC(C)CC(NC(=O)CNC(=O)[C@]1(c2ccccc2)CC1CN1CC[C@@]2(C)c3cc(O)ccc3CC1C2C)C(=O)NCCCCCN (some centres not stated) | 38.9
CCCC(=N)NCCCCNC(=O)C(CC(C)C)NC(=O)CNC(=O)[C@]1(c2ccccc2)CC1CN1CC[C@@]2(C)c3cc(O)ccc3CC1C2C (some centres not stated) | 107

target: T2, Delta-type opioid receptor; test: Tested for binding affinity by [3H]diprenorphine displacement for Opioid receptor delta 1 are carried on crude membrane fractions obtained from the whole rat brain minus cerebellum.; type: tissue-based; conditions: not given
Outline: as §2, with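 “DAMGO” for “DADLE”, “µ” for “δ”, “DPDPE” for “DAMGO”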

Compound | Ki [nM]
COC(=O)[C@]1(c2ccccc2)C[C@@H]1CN1CC[C@@]2(C)c3cc(O)ccc3CC1[C@@H]2C | > 25000
